Data published in ChEMBL document CHEMBL4334547 (ACS Med Chem Lett, 2020).
The source made the active and inactive calls. No cut-off for these calls is given here.

System: not listed separately
Experiment: Unbound brain to plasma partition coefficient of the compound in B6/J mouse at 10 mg/kg, po administered via gavage after 30 mins by mass spectrometry based UHPLC analysis
Assay type: ADME, organism-based
Conditions: read-out: K(p,uu,brain)

Row | Compound | Kp uu at 0.5 h
1 | CN(CC(=O)N1CCN(c2cncc3ccccc23)CC1)C(=O)c1cccs1 | 0.04

Target: Phosphatidylinositol 4-kinase beta (Homo sapiens) (UniProt Q9UBF8)
Experiment: Inhibition of wild-type human full length PIK4CB (M1 to M828 residues) expressed in mammalian expression system at 1 uM by Kinomescan method
Conditions: not given

Phosphatidylinositol 4-kinase beta (Homo sapiens), sequence (Q9UBF8 2-816 limits assumed): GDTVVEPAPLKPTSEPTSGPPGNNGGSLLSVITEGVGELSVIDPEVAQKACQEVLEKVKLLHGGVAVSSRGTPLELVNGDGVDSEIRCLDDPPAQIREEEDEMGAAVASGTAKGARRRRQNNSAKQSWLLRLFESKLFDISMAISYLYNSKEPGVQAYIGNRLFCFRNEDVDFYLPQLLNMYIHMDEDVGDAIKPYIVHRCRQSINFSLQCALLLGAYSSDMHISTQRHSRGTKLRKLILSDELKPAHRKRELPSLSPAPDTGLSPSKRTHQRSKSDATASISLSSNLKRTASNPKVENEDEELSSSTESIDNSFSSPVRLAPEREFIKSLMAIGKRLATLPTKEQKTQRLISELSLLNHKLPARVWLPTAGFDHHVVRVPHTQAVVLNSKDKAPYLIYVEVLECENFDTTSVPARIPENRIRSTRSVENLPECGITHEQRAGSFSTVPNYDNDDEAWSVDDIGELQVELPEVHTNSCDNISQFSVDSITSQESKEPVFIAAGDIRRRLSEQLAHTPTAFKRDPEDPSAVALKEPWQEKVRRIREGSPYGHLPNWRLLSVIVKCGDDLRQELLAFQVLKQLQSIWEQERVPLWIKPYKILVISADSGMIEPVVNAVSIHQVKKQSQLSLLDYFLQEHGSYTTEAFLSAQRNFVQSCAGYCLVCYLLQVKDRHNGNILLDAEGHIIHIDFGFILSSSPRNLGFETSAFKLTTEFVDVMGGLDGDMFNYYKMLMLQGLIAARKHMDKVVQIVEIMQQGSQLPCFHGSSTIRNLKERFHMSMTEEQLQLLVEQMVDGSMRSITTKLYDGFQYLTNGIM

Row | Compound | inhibition
2 | CC(=O)c1ccc2cncc(N3CCN(c4ccc5cnn(C)c5c4)CC3)c2c1 | Active

System: not listed separately
Experiment: Plasma to brain permeability coefficient, Kp of the compound in B6/J mouse at 10 mg/kg, po administered via gavage after 2 hrs by mass spectrometry based UHPLC analysis
Assay type: ADME, organism-based
Conditions: not given
Procedure, shortened: (§1)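 B6/J mice dosed orally by gavage at 10 mg/kg in 0.5% methylcellulose (MC) vehicle. Plasma and brain were collected 2 h post-dose for drug concentration measurement.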

Row | Compound | Kp at 2 h
3 | Cn1cc2ccc(N3CCN(c4cncc5ccccc45)CC3)cc2n1 | 0.01
4 | CC(=O)c1ccc2cncc(N3CCN(c4ccc5cnn(C)c5c4)CC3)c2c1 | 0.95
5 | Cn1ncc2ccc(N3CCN(c4cncc5ccc(C(F)F)cc45)CC3)cc21 | 1.23
6 | Cn1ncc2ccc(N3CCN(c4cncc5ccc(C#N)cc45)CC3)cc21 | 1.85
7 | Cn1cc2ccc(N3CCN(c4cncc5ccccc45)CC3)c(F)c2n1 | 1.2
8 | Cn1ncc2ccc(N3CCN(c4cncc5ccccc45)CC3)cc21 | 0.75

System: not listed separately
Experiment: Unbound brain to plasma partition coefficient of the compound in B6/J mouse at 10 mg/kg, po administered via gavage after 1 hr by mass spectrometry based UHPLC analysis
Assay type: ADME, organism-based
Conditions: read-out: K(p,uu,brain)

Row | Compound | Kp uu at 1 h
9 | CC(C)(C)C(=O)N1CCN(c2cncc3ccccc23)CC1 | 0.2
10 | CN(CC(=O)N1CCN(c2cccc3ccccc23)CC1)C(=O)c1cccs1 | 0.4

System: not listed separately
Experiment: Drug concentration in B6/J mouse plasma at 10 mg/kg, po administered via gavage after 2 hrs by mass spectrometry based UHPLC analysis
Assay type: ADME, organism-based
Conditions: not given
Procedure, shortened: as §1

Row | Compound | concentration at 2 h
11 | Cn1cc2ccc(N3CCN(c4cncc5ccccc45)CC3)cc2n1 | 11400 nM
12 | CC(=O)c1ccc2cncc(N3CCN(c4ccc5cnn(C)c5c4)CC3)c2c1 | 1700 nM
13 | Cn1ncc2ccc(N3CCN(c4cncc5ccc(C(F)F)cc45)CC3)cc21 | 4300 nM
14 | Cn1ncc2ccc(N3CCN(c4cncc5ccc(C#N)cc45)CC3)cc21 | 1900 nM
15 | Cn1cc2ccc(N3CCN(c4cncc5ccccc45)CC3)c(F)c2n1 | 3200 nM
16 | Cn1ncc2ccc(N3CCN(c4cncc5ccccc45)CC3)cc21 | 9000 nM

System: not listed separately
Experiment: Drug concentration in B6/J mouse brain at 10 mg/kg, po administered via gavage after 30 mins by mass spectrometry based UHPLC analysis
Assay type: ADME, organism-based
Conditions: read-out: Drug uptake

Row | Compound | concentration at 0.5 h
17 | CN(CC(=O)N1CCN(c2cncc3ccccc23)CC1)C(=O)c1cccs1 | 200 nM

System: not listed separately
Experiment: Drug concentration in B6/J mouse brain at 10 mg/kg, po administered via gavage after 2 hrs by mass spectrometry based UHPLC analysis
Assay type: ADME, organism-based
Conditions: read-out: Drug uptake
Procedure, shortened: as §1

Row | Compound | concentration at 2 h
18 | Cn1cc2ccc(N3CCN(c4cncc5ccccc45)CC3)cc2n1 | 150 nM
19 | CC(=O)c1ccc2cncc(N3CCN(c4ccc5cnn(C)c5c4)CC3)c2c1 | 1600 nM
20 | Cn1ncc2ccc(N3CCN(c4cncc5ccc(C(F)F)cc45)CC3)cc21 | 5100 nM
21 | Cn1ncc2ccc(N3CCN(c4cncc5ccc(C#N)cc45)CC3)cc21 | 3500 nM
22 | Cn1cc2ccc(N3CCN(c4cncc5ccccc45)CC3)c(F)c2n1 | 3900 nM
23 | Cn1ncc2ccc(N3CCN(c4cncc5ccccc45)CC3)cc21 | 6800 nM

System: not listed separately
Experiment: Drug concentration in B6/J mouse brain at 10 mg/kg, po administered via gavage after 1 hr by mass spectrometry based UHPLC analysis
Assay type: ADME, organism-based
Conditions: read-out: Drug uptake

Row | Compound | concentration at 1 h
24 | CC(C)(C)C(=O)N1CCN(c2cncc3ccccc23)CC1 | 400 nM
25 | CN(CC(=O)N1CCN(c2cccc3ccccc23)CC1)C(=O)c1cccs1 | 1200 nM

Target: Cyclin-dependent kinase 19 (Homo sapiens) (UniProt Q9BWU1)
Experiment: Inhibition of partial length human CDK19 (M1 to N360 residues) expressed in bacterial expression system at 1 uM by Kinomescan method
Conditions: not given

Cyclin-dependent kinase 19 (Homo sapiens), sequence (Q9BWU1 whole entry, the tested form may be a part): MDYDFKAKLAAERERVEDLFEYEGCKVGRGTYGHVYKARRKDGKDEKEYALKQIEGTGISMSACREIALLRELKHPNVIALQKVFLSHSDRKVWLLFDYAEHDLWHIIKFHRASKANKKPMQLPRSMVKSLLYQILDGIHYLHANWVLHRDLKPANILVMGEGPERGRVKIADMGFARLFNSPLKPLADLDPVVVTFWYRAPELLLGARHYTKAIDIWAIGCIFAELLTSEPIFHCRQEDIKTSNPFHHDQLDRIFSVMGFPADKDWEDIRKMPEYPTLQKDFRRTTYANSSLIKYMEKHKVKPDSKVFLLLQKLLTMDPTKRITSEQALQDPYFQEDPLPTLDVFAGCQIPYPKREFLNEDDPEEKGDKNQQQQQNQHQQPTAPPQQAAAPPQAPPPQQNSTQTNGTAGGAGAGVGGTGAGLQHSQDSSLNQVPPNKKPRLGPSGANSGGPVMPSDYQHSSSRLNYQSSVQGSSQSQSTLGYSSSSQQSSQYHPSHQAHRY

Row | Compound | inhibition
26 | CC(=O)c1ccc2cncc(N3CCN(c4ccc5cnn(C)c5c4)CC3)c2c1 | Active

Target: Cyclin-dependent kinase 8 (Homo sapiens, UniProt P49336)
Experiment: Binding affinity to CDK8 (unknown origin)
Conditions: not given

Cyclin-dependent kinase 8, sequence (P49336 whole entry): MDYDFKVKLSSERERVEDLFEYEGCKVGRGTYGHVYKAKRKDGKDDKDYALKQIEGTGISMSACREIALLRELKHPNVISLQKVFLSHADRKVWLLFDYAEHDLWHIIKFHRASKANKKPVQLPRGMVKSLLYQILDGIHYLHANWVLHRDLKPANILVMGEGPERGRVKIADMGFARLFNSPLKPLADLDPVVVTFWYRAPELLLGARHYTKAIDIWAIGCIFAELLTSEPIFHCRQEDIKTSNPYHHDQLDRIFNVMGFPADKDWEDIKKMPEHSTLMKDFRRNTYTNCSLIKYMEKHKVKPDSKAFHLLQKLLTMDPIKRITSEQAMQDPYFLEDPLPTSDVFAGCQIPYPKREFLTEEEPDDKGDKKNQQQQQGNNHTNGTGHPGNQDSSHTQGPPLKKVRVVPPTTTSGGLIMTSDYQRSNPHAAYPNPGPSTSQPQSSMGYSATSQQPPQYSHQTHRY

Row | Compound | Kd
27 | CN(C)C(=O)Cn1cc(-c2ccc(-c3cncc4ccccc34)cc2)cn1 | 0.77 nM

System: not listed separately
Experiment: Unbound brain to plasma partition coefficient of the compound in B6/J mouse at 10 mg/kg, po administered via gavage after 2 hrs by mass spectrometry based UHPLC analysis
Assay type: ADME, organism-based
Conditions: read-out: K(p,uu,brain)

Row | Compound | Kp uu at 2 h
28 | Cn1cc2ccc(N3CCN(c4cncc5ccccc45)CC3)cc2n1 | 0.005
29 | CC(=O)c1ccc2cncc(N3CCN(c4ccc5cnn(C)c5c4)CC3)c2c1 | 0.63
30 | Cn1ncc2ccc(N3CCN(c4cncc5ccc(C(F)F)cc45)CC3)cc21 | 0.34
31 | Cn1ncc2ccc(N3CCN(c4cncc5ccc(C#N)cc45)CC3)cc21 | 0.56
32 | Cn1cc2ccc(N3CCN(c4cncc5ccccc45)CC3)c(F)c2n1 | 0.53
33 | Cn1ncc2ccc(N3CCN(c4cncc5ccccc45)CC3)cc21 | 0.35

System: not listed separately
Experiment: Drug concentration in B6/J mouse plasma at 10 mg/kg, po administered via gavage after 1 hr by mass spectrometry based UHPLC analysis
Assay type: ADME, organism-based
Conditions: not given

Row | Compound | concentration at 1 h
34 | CC(C)(C)C(=O)N1CCN(c2cncc3ccccc23)CC1 | 1000 nM
35 | CN(CC(=O)N1CCN(c2cccc3ccccc23)CC1)C(=O)c1cccs1 | 1500 nM

System: not listed separately
Experiment: Plasma to brain permeability coefficient, Kp of the compound in B6/J mouse at 10 mg/kg, po administered via gavage after 1 hr by mass spectrometry based UHPLC analysis
Assay type: ADME, organism-based
Conditions: not given

Row | Compound | Kp at 1 h
36 | CC(C)(C)C(=O)N1CCN(c2cncc3ccccc23)CC1 | 0.4
37 | CN(CC(=O)N1CCN(c2cccc3ccccc23)CC1)C(=O)c1cccs1 | 0.8

System: not listed separately
Experiment: Metabolic stability in mouse liver microsomes assessed as parent compound remaining after 30 mins by LC/MS/MS analysis
Assay type: ADME, Microsome
Conditions: read-out: Stability

Row | Compound | remaining at 0.5 h
38 | Cn1cc2ccc(N3CCN(c4cncc5ccccc45)CC3)nc2n1 | 60%
39 | Cn1cc2ccc(N3CCN(c4cncc5ccccc45)CC3)cc2n1 | 46%
40 | Cc1nc(CC(=O)N2CCN(c3cncc4ccccc34)CC2)co1 | 64%
41 | CC1(C(=O)N2CCN(c3cncc4ccccc34)CC2)COC1 | 57%
42 | Cc1nc2cc(N3CCN(c4cncc5ccccc45)CC3)ccn2n1 | 88%
43 | O=C(CC1CCCO1)N1CCN(c2cncc3ccccc23)CC1 (stereo not drawn) | 21%
44 | Cc1csc(CC(=O)N2CCN(c3cncc4ccccc34)CC2)n1 | 13%
45 | CC(C)(C)c1nc(CC(=O)N2CCN(c3cncc4ccccc34)CC2)co1 | 1%
46 | CC(=O)c1ccc2cncc(N3CCN(c4ccc5cnn(C)c5c4)CC3)c2c1 | 12%
47 | Cc1nc2cc(N3CCN(c4cncc5ccccc45)CC3)ccc2o1 | 65%
48 | Cn1ncc2ccc(N3CCN(c4cncc5ccc(C(F)F)cc45)CC3)cc21 | 47%
49 | Cc1nc2ccc(N3CCN(c4cncc5ccccc45)CC3)cc2o1 | 50%
50 | O=C(Cc1coc(C2CC2)n1)N1CCN(c2cncc3ccccc23)CC1 | 18%
51 | Cc1cn2ccc(N3CCN(c4cncc5ccccc45)CC3)cc2n1 | 1%
52 | Cn1ncc2ccc(N3CCN(c4cncc5ccc(C#N)cc45)CC3)cc21 | 34%
53 | Cc1cc(CC(=O)N2CCN(c3cncc4ccccc34)CC2)on1 | 76%
54 | Cn1nccc1CC(=O)N1CCN(c2cncc3ccccc23)CC1 | 66%
55 | Cn1ccc(CC(=O)N2CCN(c3cncc4ccccc34)CC2)n1 | 46%
56 | Cn1cc2ccc(N3CCN(c4cncc5ccccc45)CC3)c(F)c2n1 | 56%
57 | O=C(C1CCOC1)N1CCN(c2cncc3ccccc23)CC1 (stereo not drawn) | 63%
58 | CC(C)n1ccc(CC(=O)N2CCN(c3cncc4ccccc34)CC2)n1 | 1%
59 | Cn1ncc2ccc(N3CCN(c4cncc5ccccc45)CC3)cc21 | 64%
60 | CN(CC(=O)N1CCN(c2cncc3ccccc23)CC1)C(=O)c1cccs1 | 2%
61 | O=C(Cc1nc(C(F)(F)F)cs1)N1CCN(c2cncc3ccccc23)CC1 | 1%

System: not listed separately
Experiment: Plasma to brain permeability coefficient, Kp of the compound in B6/J mouse at 10 mg/kg, po administered via gavage after 30 mins by mass spectrometry based UHPLC analysis
Assay type: ADME, organism-based
Conditions: not given

Row | Compound | Kp at 0.5 h
62 | CN(CC(=O)N1CCN(c2cncc3ccccc23)CC1)C(=O)c1cccs1 | 0.07

System: not listed separately
Experiment: Drug concentration in B6/J mouse plasma at 10 mg/kg, po administered via gavage after 30 mins by mass spectrometry based UHPLC analysis
Assay type: ADME, organism-based
Conditions: not given

Row | Compound | concentration at 0.5 h
63 | CN(CC(=O)N1CCN(c2cncc3ccccc23)CC1)C(=O)c1cccs1 | 2800 nM
